# Assay results taken from ChEMBL document CHEMBL1287652, “QSAR modeling, synthesis and bioassay of diverse leukemia RPMI-8226 cell line active agents” (2010).
# How the values were obtained:
# Assay type in all cases: functional
# CAKI-1 = assay: Antitumor activity against human Caki1 cells after 48 hrs by sulforhodamine B assay; settings: CAKI-1, 48 h
# Summary of the method: (§1)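 Cells were grown in RPMI-1640 with 5% FBS and 2 mM L-glutamine, plated at 5000–40,000 cells/well, and preincubated for 24 h. A time-zero plate was TCA-fixed. Compounds were added from DMSO stock at five concentrations for 48 h at 37 °C. Cells were fixed with TCA (adherent 10%, suspension 16%) and stained with SRB, and A515 was read. GI50 and TGI were calculated from Tz, control and test absorbances.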
# HL-60(TB) = assay: Antitumor activity against human HL-60(TB) cells after 48 hrs by sulforhodamine B assay; settings: HL-60, 48 h
# Summary of the method: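 NCI panel screen. Cells were grown in RPMI-1640 with 5% FBS and 2 mM L-glutamine, seeded at 5000–40,000 cells/well depending on doubling time, and preincubated 24 h at 37 °C in 5% CO2. Compound was diluted from a DMSO concentrate to five levels and given for 48 h. Settled cells were fixed with TCA (final 16%), stained with 0.4% SRB, and read at 515 nm. GI50 was taken from [(Ti−Tz)/(C−Tz)]×100 = 50.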
# MOLT-4 = assay: Antitumor activity against human MOLT4 cells after 48 hrs by sulforhodamine B assay; settings: MOLT-4, 48 h
# Summary of the method: (§2)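 Cells were cultured in RPMI-1640 (5% FBS, 2 mM L-glutamine), pre-incubated for 24 h with time-zero plates TCA-fixed, then exposed for 48 h to five serial dilutions. The SRB read-out at 515 nm used time-zero, control and test absorbances. GI50 solves [(Ti−Tz)/(C−Tz)]×100 = 50 (net protein increase). TGI is the concentration giving 100% growth inhibition.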
# SR = assay: Antitumor activity against human SR cells after 48 hrs by sulforhodamine B assay; summary of the method: as §2
# [1] = Antitumor activity against human […] cells after 48 hrs by sulforhodamine B assay; settings: RPMI-8226, 48 h; summary of the method: as §2
# EKVX = assay: Antitumor activity against human EKVX cells after 48 hrs by sulforhodamine B assay; summary of the method: as §1
# HOP-62 = assay: Antitumor activity against human HOP62 cells after 48 hrs by sulforhodamine B assay; settings: HOP-62, 48 h; summary of the method: as §1
# HOP-92 = assay: Antitumor activity against human HOP92 cells after 48 hrs by sulforhodamine B assay; settings: HOP-92, 48 h; summary of the method: as §1
# NCI-H23 = assay: Antitumor activity against human NCI-H23 cells after 48 hrs by sulforhodamine B assay; settings: NCI-H23, 48 h; summary of the method: as §2
# NCI-H460 = assay: Antitumor activity against human NCI-H460 cells after 48 hrs by sulforhodamine B assay; settings: NCI-H460, 48 h; summary of the method: as §2
# NCI-H522 = assay: Antitumor activity against human NCI-H522 cells after 48 hrs by sulforhodamine B assay; settings: NCI-H522, 48 h; summary of the method: as §2
# HCT-116 = assay: Antitumor activity against human HCT116 cells after 48 hrs by sulforhodamine B assay; settings: HCT-116, 48 h; summary of the method: as §1
# HCT-15 = assay: Antitumor activity against human HCT15 cells after 48 hrs by sulforhodamine B assay; settings: HCT-15, 48 h; summary of the method: as §1
# HT-29 = assay: Antitumor activity against human HT-29 cells after 48 hrs by sulforhodamine B assay; settings: HT-29, 48 h; summary of the method: as §1
# SW-620 = assay: Antitumor activity against human SW620 cells after 48 hrs by sulforhodamine B assay; settings: SW-620, 48 h
# Summary of the method: (§3)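 Cells grown in RPMI-1640 with 5% FBS and 2 mM glutamine, plated and preincubated 24 h; time-zero plates TCA-fixed. Five-level serial dilutions added, 48 h at 37 °C. TCA fixation, SRB staining, absorbance 515 nm. GI50 derived from [(Ti−Tz)/(C−Tz)]×100 = 50; TGI is concentration giving 100% growth inhibition.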
# SF-295 = assay: Antitumor activity against human SF295 cells after 48 hrs by sulforhodamine B assay; settings: SF-295, 48 h; summary of the method: as §2
# SF-539 = assay: Antitumor activity against human SF539 cells after 48 hrs by sulforhodamine B assay; settings: SF-539, 48 h; summary of the method: as §2
# SNB-75 = assay: Antitumor activity against human SNB75 cells after 48 hrs by sulforhodamine B assay; settings: SNB-75, 48 h; summary of the method: as §2
# Malme-3M = assay: Antitumor activity against human MALME-3M cells after 48 hrs by sulforhodamine B assay; summary of the method: as §1
# MDA-MB-435 = assay: Antitumor activity against human MDA-MB-435 cells after 48 hrs by sulforhodamine B assay; settings: MDA-MB-435, 48 h; summary of the method: as §1
# SK-MEL-5 = assay: Antitumor activity against human SK-MEL-5 cells after 48 hrs by sulforhodamine B assay; settings: SK-MEL-5, 48 h; summary of the method: as §2
# IGROV-1 = assay: Antitumor activity against human IGROV1 cells after 48 hrs by sulforhodamine B assay; settings: IGROV-1, 48 h; summary of the method: as §1
# OVCAR-4 = assay: Antitumor activity against human OVCAR4 cells after 48 hrs by sulforhodamine B assay; settings: OVCAR-4, 48 h; summary of the method: as §2
# OVCAR-5 = assay: Antitumor activity against human OVCAR5 cells after 48 hrs by sulforhodamine B assay; settings: OVCAR-5, 48 h; summary of the method: as §2
# SK-OV-3 = assay: Antitumor activity against human SKOV3 cells after 48 hrs by sulforhodamine B assay; settings: SK-OV-3, 48 h; summary of the method: as §2
# SN12C = assay: Antitumor activity against human SN12C cells after 48 hrs by sulforhodamine B assay; summary of the method: as §2
# TK-10 = assay: Antitumor activity against human TK10 cells after 48 hrs by sulforhodamine B assay; settings: TK-10, 48 h; summary of the method: as §3
# UO-31 = assay: Antitumor activity against human UO31 cells after 48 hrs by sulforhodamine B assay; settings: UO-31, 48 h; summary of the method: as §3
# [2] = Antitumor activity against human Hs 578T cells after 48 hrs by sulforhodamine B assay; summary of the method: as §1
# BT-549 = assay: Antitumor activity against human BT549 cells after 48 hrs by sulforhodamine B assay; settings: BT-549, 48 h; summary of the method: as §1
# T47D = assay: Antitumor activity against human T47D cells after 48 hrs by sulforhodamine B assay; summary of the method: as §3
structure (smiles),measurement,setting,value
COc1ccc(NC(=O)Nc2ccccc2OCCCOc2ccccc2NC(=O)Nc2ccc(OC)cc2)cc1,GI50,CAKI-1,> 100 µM
same,TGI,CAKI-1,> 100 µM
same,GI50,HL-60(TB),26.7 µM
same,TGI,HL-60(TB),68 µM
same,GI50,MOLT-4,17.7 µM
same,TGI,MOLT-4,36.6 µM
same,GI50,SR,0.2 µM
same,TGI,SR,4 µM
same,GI50,[1],58.3 µM
same,TGI,[1],> 100 µM
same,GI50,EKVX,10.5 µM
same,TGI,EKVX,> 100 µM
same,GI50,HOP-62,3.3 µM
same,TGI,HOP-62,9.4 µM
same,GI50,HOP-92,2.7 µM
same,TGI,HOP-92,8.6 µM
same,GI50,NCI-H23,12.4 µM
same,TGI,NCI-H23,> 100 µM
same,GI50,NCI-H460,> 100 µM
same,TGI,NCI-H460,> 100 µM
same,GI50,NCI-H522,> 100 µM
same,TGI,NCI-H522,> 100 µM
same,GI50,HCT-116,5.3 µM
same,TGI,HCT-116,> 100 µM
same,GI50,HCT-15,> 100 µM
same,TGI,HCT-15,> 100 µM
same,GI50,HT-29,> 100 µM
same,TGI,HT-29,> 100 µM
same,GI50,SW-620,> 100 µM
same,TGI,SW-620,> 100 µM
same,GI50,SF-295,29.9 µM
same,TGI,SF-295,> 100 µM
same,GI50,SF-539,3.4 µM
same,TGI,SF-539,> 100 µM
same,GI50,SNB-75,1.5 µM
same,TGI,SNB-75,5.3 µM
same,GI50,Malme-3M,0.3 µM
same,TGI,Malme-3M,5.3 µM
same,GI50,MDA-MB-435,> 100 µM
same,TGI,MDA-MB-435,> 100 µM
same,GI50,SK-MEL-5,> 100 µM
same,TGI,SK-MEL-5,> 100 µM
same,GI50,IGROV-1,> 100 µM
same,TGI,IGROV-1,> 100 µM
same,GI50,OVCAR-4,> 100 µM
same,TGI,OVCAR-4,> 100 µM
same,GI50,OVCAR-5,> 100 µM
same,TGI,OVCAR-5,> 100 µM
same,GI50,SK-OV-3,5 µM
same,TGI,SK-OV-3,> 100 µM
same,GI50,SN12C,> 100 µM
same,TGI,SN12C,> 100 µM
same,GI50,TK-10,4 µM
same,TGI,TK-10,49.7 µM
same,GI50,UO-31,> 100 µM
same,TGI,UO-31,> 100 µM
same,GI50,[2],> 100 µM
same,TGI,[2],> 100 µM
same,GI50,BT-549,1.5 µM
same,TGI,BT-549,29.2 µM
same,GI50,T47D,> 100 µM
same,TGI,T47D,> 100 µM
